From ChEMBL document CHEMBL5252539, “In vitro biological evaluation of new antimycobacterial salicylanilide-tuftsin conjugates” (Eur J Med Chem, 2017)
Converted amounts (≈) assume the structure as drawn. The source made the active and inactive calls. The rule behind the calls is not given here.

Tests used:
HepG2 = assay: Cytostatic activity against human HepG2 cells assessed as reduction in cell viability incubated for 24 hrs by MTT assay; type: functional, cell-based; conditions: HepG2, 24 h
Summary of the method: (§1)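 MTT viability assay after 24 h exposure of MonoMac6 human monocytic cells or HepG2 human hepatocellular carcinoma cells. Top concentration 200 μM. IC50 taken from dose-response curves as the concentration reducing viability to 50% of maximal.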

[1] = Selectivity index, ratio of IC50 for cytostatic activity against human HepG2 cells to MIC for antimycobacterial activity against Mycobacterium tuberculosis H37Rv ATCC 27294; type: toxicity, cell-based; conditions: read-out: Selectivity Index
Summary of the method: (§2)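 MTT assay on MonoMac6 or HepG2 cells after 24 h exposure, top concentration 200 µM. SI = IC50 (µM)/MIC (µM) against H37Rv from the 4-week Sula medium assay.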

[2] = Selectivity index, ratio of IC50 for cytostatic activity against human MONO-MAC-6 cells to MIC for antimycobacterial activity against Mycobacterium tuberculosis H37Rv ATCC 27294; type: toxicity, cell-based; conditions: read-out: Selectivity Index; summary of the method: as §2
[3] = tested on: Mycobacteroides abscessus; assay: Antimycobacterial activity against Mycobacterium abscessus ATCC 19977 assessed as reduction in bacterial growth after 7 days by serial dilution method; type: functional; conditions: ATCC 19977, 168 h, time 7 day
Summary of the method: (§3)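 MIC determined in Sula semisynthetic medium, pH 6.5, 1 week incubation. Growth inhibition confirmed by plating on Löwenstein-Jensen solid medium and counting CFU. Bacteria inoculated without drug served as growth control.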

[4] = tested on: Mycobacterium tuberculosis; assay: Antimycobacterial activity against Mycobacterium tuberculosis H37Rv ATCC 27294 assessed as reduction in bacterial growth after 28 days by serial dilution method; type: functional; conditions: H37Rv ATCC 27294, 672 h, time 28 day
Summary of the method: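 Broth MIC in Sula semisynthetic medium, pH 6.5; 4-week incubation, with 21-day values […] where indicated. Drug-free inoculated bacteria served as growth control. MIC also expressed as drug content (µg/mL) = MIC (µM) × average SAL molar mass × number of SAL per conjugate / 1000.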

[5] = tested on: Mycobacterium tuberculosis; assay: Antimycobacterial activity against Mycobacterium tuberculosis H37Rv ATCC 27294 assessed as reduction in colony forming unit after 28 days by serial dilution method; type: functional, organism-based; conditions: time 28.0 day
Summary of the method: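 After the 4-week MIC incubation in Sula semisynthetic medium (pH 6.5), growth inhibition confirmed by plating on Löwenstein-Jensen solid medium and counting colony forming units.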

[6] = tested on: Mycobacteroides abscessus; assay: Antimycobacterial activity against Mycobacterium abscessus ATCC 19977 assessed as reduction in colony forming unit after 7 days by serial dilution method; type: functional, organism-based; conditions: time 7.0 day; summary of the method: as §3
MONO-MAC-6 = assay: Cytostatic activity against human MONO-MAC-6 cells assessed as reduction in cell viability incubated for 24 hrs by MTT assay; type: functional, cell-based; conditions: MONO-MAC-6, 24 h; summary of the method: as §1

SMILES	IC50 (HepG2) [µM]	selectivity ratio [1]	selectivity ratio [2]	MIC [3] [µM]	MIC [4] [µM]	Activity [5]	Activity [6]	IC50 (MONO-MAC-6) [µM]
O=Cc1ccc(O)c(C(=O)Nc2ccc(C(F)(F)F)cc2)c1	17.6	0.7	0.8	129 (≈ 40 µg/mL)	25.9 (≈ 8.01 µg/mL)	Active	Active	21.5
O=C(Nc1ccc(Cl)c(Cl)c1)c1cc(Br)ccc1O	4.1	2.9	1	7 (≈ 2.53 µg/mL)	1.4 (≈ 0.505 µg/mL)			1.4
NNC(=O)c1ccncc1 [ISONIAZID]				292 (≈ 40 µg/mL)	1.17 (≈ 0.16 µg/mL)	Active	Active	
C/C(=N\OCC(=O)N[C@H](C(=O)N[C@@H](CCCCN)C(=O)N1CCC[C@H]1C(=O)N1CCC[C@H]1C(=O)N[C@@H](CCCNC(=N)N)C(=O)O)[C@@H](C)O)c1ccc(NC(=O)c2cc(Br)ccc2O)cc1				203 (≈ 200 µg/mL)	20.3 (≈ 20 µg/mL)			
C/C(=N\OCC(=O)NCC(=O)N[C@@H](Cc1ccccc1)C(=O)N[C@@H](CC(C)C)C(=O)NCC(=O)N[C@H](C(=O)N[C@@H](CCCCN)C(=O)N1CCC[C@H]1C(=O)N1CCC[C@H]1C(=O)N[C@@H](CCCNC(=N)N)C(=O)O)[C@@H](C)O)c1ccc(NC(=O)c2cc(Br)ccc2O)cc1 [listing 1 of 2 here]				147 (≈ 200 µg/mL)	29.4 (≈ 40 µg/mL)			
C/C(=N\OCC(=O)NCC(=O)N[C@@H](Cc1ccccc1)C(=O)N[C@@H](CC(C)C)C(=O)NCC(=O)N[C@H](C(=O)N[C@@H](CCCCN)C(=O)N1CCC[C@H]1C(=O)N[C@@H](CCCCN)C(=O)NCC(=O)N[C@H](C(=O)N[C@@H](CCCCN)C(=O)N1CCC[C@H]1C(=O)N[C@@H](CCCCN)C(=O)NCC(=O)N[C@H](C(=O)N[C@@H](CCCCN)C(=O)N1CCC[C@H]1C(=O)N[C@@H](CCCCN)C(=O)NCC(=O)N[C@H](C(=O)N[C@@H](CCCCN)C(=O)N1CCC[C@H]1C(=O)N[C@@H](CCCCN)C(=O)NCC(N)=O)[C@@H](C)O)[C@@H](C)O)[C@@H](C)O)[C@@H](C)O)c1ccc(NC(=O)c2cc(Br)ccc2O)cc1				70.7 (≈ 200 µg/mL)	142 (≈ 400 µg/mL)			
C/C(=N\OCC(=O)NCC(=O)N[C@@H](Cc1ccccc1)C(=O)N[C@@H](CC(C)C)C(=O)NCC(=O)N[C@H](C(=O)N[C@@H](CCCCN)C(=O)N1CCC[C@H]1C(=O)N[C@@H](CCCNC(=N)N)C(=O)O)[C@@H](C)O)c1ccc(NC(=O)c2cc(Br)ccc2O)cc1 [listing 1 of 2 here]				158 (≈ 200 µg/mL)	31.6 (≈ 40 µg/mL)			
CCCCCCCCCCCCCCCC(=O)O [PALMITIC ACID]								178
O=C(Nc1ccc(Cl)c(Cl)c1)c1cc(Cl)ccc1O	2.4	1.5	2.4	3.2 (≈ 1.01 µg/mL)	1.6 (≈ 0.507 µg/mL)			3.8
C/C(=N\OCC(=O)NCC(=O)N[C@@H](Cc1ccccc1)C(=O)N[C@@H](CC(C)C)C(=O)NCC(=O)N[C@H](C(=O)N[C@@H](CCCCN)C(=O)N1CCC[C@H]1C(=O)N1CCC[C@H]1C(=O)N[C@@H](CCCNC(=N)N)C(=O)O)[C@@H](C)O)c1ccc(NC(=O)c2cc(Br)ccc2O)cc1 [listing 2 of 2 here]	156	5.3	> 6.8					> 200
O=C(Nc1ccc(C(F)(F)F)cc1)c1cc(Br)ccc1O	5.5	3.9	1.4	13.9 (≈ 5.01 µg/mL)	1.4 (≈ 0.504 µg/mL)			2
CCCCCCCCCC(=O)O [DECANOIC ACID]								> 200
C/C(=N\OCC(=O)NCC(=O)N[C@@H](Cc1ccccc1)C(=O)N[C@@H](CC(C)C)C(=O)NCC(=O)N[C@H](C(=O)N[C@@H](CCCCN)C(=O)N1CCC[C@H]1C(=O)N[C@@H](CCCNC(=N)N)C(=O)O)[C@@H](C)O)c1ccc(NC(=O)c2cc(Br)ccc2O)cc1 [listing 2 of 2 here]	113	3.6	> 6.3					> 200
CC(=O)c1ccc(NC(=O)c2cc(Cl)ccc2O)cc1	7.9	0.9	1.9	34.5 (≈ 10 µg/mL)	8.6 (≈ 2.49 µg/mL)	Active	Active	16.1
O=C(Nc1ccc(C(F)(F)F)cc1)c1cc(Cl)ccc1O	5.8			3.2 (≈ 1.01 µg/mL)	1.6 (≈ 0.505 µg/mL)			2.2
